A short description of experiment [1]: Cytotoxicity against human LKB1-positive NCI-H460 cells assessed as reduction in cell viability measured after 72 hrs by CellTiter-Blue cell viability assay. Type of experiment: functional, cell-based. In outline: (§1)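 Monolayer cultures in RPMI-1640 with 10% FBS at 37°C, seeded at 850 (H460 CTR5), 660 (H460 LKB1+/+) or 1780 (H322) cells/well so that the end point reaches 70–80% confluence. Treated 72h; vehicle 0.15% DMSO. CellTiter-Blue added until colour change (50–60, 80–90 or 100–120 min respectively), fluorescence read at 590 nm. IC50 by nonlinear regression; three independent experiments.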

The nature of experiment [2]: Cytotoxicity against human NCI-H460 spheroids expressing CTR5 gene assessed as reduction in cell viability measured after 96 hrs by CellTiter-Glo luminescence viability assay. It is filed as functional, cell-based. The settings on record: NCI-H460, 96 h. In outline:
(§2)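 Spheroids grown in round-bottom ultralow-attachment wells, 495 (H460 CTR5) or 650 (H322) cells/well. Drug exposure 96h with DMSO vehicle. CellTiter-Glo added, shaken 20 min, left 10 min, then luminescence read. IC50 by nonlinear regression; three independent experiments.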

Experiment [3] can be described thus: Cytotoxicity against human NCI-H322 cells assessed as reduction in cell viability measured after 72 hrs by CellTiter-Blue cell viability assay. It is filed as functional, cell-based. In outline:
as §1

Experiment [4] in a line: Cytotoxicity against human NCI-H460 cells expressing CTR5 gene assessed as reduction in cell viability measured after 72 hrs by CellTiter-Blue cell viability assay. It is filed as functional, cell-based. The procedure, abridged:
as §1

The nature of experiment [5]: Cytotoxicity against human NCI-H322 spheroids assessed as reduction in cell viability measured after 96 hrs by CellTiter-Glo luminescence viability assay. It is filed as functional. To be noted: NCI-H322, 96 h. In outline:
as §2

For a further experiment, the system named is NCI-H460. In words: Induction of autophagy in human NCI-H460 cells expressing CTR5 gene assessed as acidic vesicular organelle formation measured after 72 hrs by acridine orange dye based flow cytometry (reference value: 91.2%). Type of experiment: functional. The procedure, abridged: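 H460 CTR5 cells plated in 6-well plates (0.095 × 10⁵ cells/well, RPMI-1640 with 10% FBS) and treated 24 h later with vehicle (0.15% DMSO), drug at 3 or 4 μM, or medium alone for 72 h. Bafilomycin A1 was added to the untreated well 30 min before staining as negative control. Cells were stained with acridine orange for 15 min at 37°C in the dark. Flow cytometry read the red/green (FL3/FL1) ratio; three independent experiments.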

[6] abbreviates: Homo sapiens, NCI-H460, 72 h, read-out: IC50.
Where [7] appears, read: Homo sapiens, NCI-H322, 72 h, read-out: IC50.

Regarding `C[C@H]1[C@H](C)CC[C@@]23CC[C@]4(C)C(OC2=O)([C@H](F)C[C@@H]2[C@@]5(C)CC[C@H](O)C(C)(C)[C@@H]5CC[C@]24C)[C@H]13`, the IC50 in experiment [1] (setting [6]) is 18.7 µM; in experiment [2], 19.5 µM; in experiment [3] (setting [7]) it was 14.3 µM; in experiment [4] (setting [6]), 19.3 µM.

In the case of `C=C(C)[C@@H]1CC[C@]2(C)[C@H](C[C@@H](F)C34OC(=O)[C@@]5(CC[C@@H](C)[C@H](C)[C@@H]35)CC[C@]42C)[C@@]1(C)CCC(=O)NCCc1cccc(Cl)c1`, the IC50 in experiment [1] (setting [6]), in experiment [3] (setting [7]) and in experiment [4] (setting [6]) was more than 50 µM in each case.

Turning to `C=C(C)[C@@H]1CC[C@]2(C)[C@H](C[C@@H](F)C34OC(=O)[C@@]5(CC[C@@H](C)[C@H](C)[C@@H]35)CC[C@]42C)[C@@]1(C)CCC(=O)O`, the IC50 in experiment [1] (setting [6]), in experiment [3] (setting [7]) and in experiment [4] (setting [6]) was more than 50 µM in each case.

Regarding `C=C(C)[C@@H]1CC[C@]2(C)[C@H](C[C@@H](F)C34OC(=O)[C@@]5(CC[C@@H](C)[C@H](C)[C@@H]35)CC[C@]42C)[C@@]1(C)CCC(=O)NCc1ccc(F)cc1`, the IC50 in experiment [1] (setting [6]), in experiment [3] (setting [7]) and in experiment [4] (setting [6]) was more than 50 µM throughout.

Regarding `C=C(C)[C@@H]1CC[C@]2(C)[C@H](C[C@@H](F)C34OC(=O)[C@@]5(CC[C@@H](C)[C@H](C)[C@@H]35)CC[C@]42C)[C@@]1(C)CCC(=O)NCC`, the IC50 worked out at 7.8 µM in experiment [1] (setting [6]); 11.6 µM in experiment [5]; 5.7 µM in experiment [2]; 7.3 µM in experiment [3] (setting [7]); 5.3 µM in experiment [4] (setting [6]).

On to `C=C(C)[C@@H]1CC[C@]2(C)[C@H](C[C@@H](F)C34OC(=O)[C@@]5(CC[C@@H](C)[C@H](C)[C@@H]35)CC[C@]42C)[C@@]1(C)CCC#N`, for which the IC50 in experiment [1] (setting [6]), in experiment [3] (setting [7]) and in experiment [4] (setting [6]) was more than 17 µM in each case.

As for `C[C@H]1[C@H](C)CC[C@]2(C(=O)O)CC[C@]3(C)C(=CC[C@@H]4[C@@]5(C)CC[C@H](O)C(C)(C)[C@@H]5CC[C@]43C)[C@H]12` [URSOLIC ACID], the IC50 turned out to be 21.1 µM in experiment [1] (setting [6]); 18.2 µM in experiment [5]; 30.8 µM in experiment [2]; 15.3 µM in experiment [3] (setting [7]); 14.8 µM in experiment [4] (setting [6]).

`C[C@H]1[C@H](C)CC[C@@]23CC[C@]4(C)C(OC2=O)([C@H](F)C[C@@H]2[C@@]5(C)CCC(=O)C(C)(C)[C@@H]5CC[C@]24C)[C@H]13`: the IC50 in experiment [1] (setting [6]), in experiment [3] (setting [7]) and in experiment [4] (setting [6]) was more than 50 µM throughout.

For the compound `C=C(C)[C@@H]1CC[C@]2(C)[C@H](C[C@@H](F)C34OC(=O)[C@@]5(CC[C@@H](C)[C@H](C)[C@@H]35)CC[C@]42C)[C@@]1(C)CCC(=O)NCCc1ccccc1`, the IC50 in experiment [1] (setting [6]), in experiment [3] (setting [7]) and in experiment [4] (setting [6]) was more than 50 µM in each case.

`C=C(C)[C@@H]1CC[C@]2(C)[C@H](C[C@@H](F)C34OC(=O)[C@@]5(CC[C@@H](C)[C@H](C)[C@@H]35)CC[C@]42C)[C@@]1(C)CCC(N)=O`: the IC50 was found to be 21.8 µM in experiment [1] (setting [6]), 24.1 µM in experiment [3] (setting [7]) and 23 µM in experiment [4] (setting [6]).

For `C=C(C)[C@@H]1CC[C@]2(C)[C@H](C[C@@H](F)C34OC(=O)[C@@]5(CC[C@@H](C)[C@H](C)[C@@H]35)CC[C@]42C)[C@@]1(C)CCC(=O)Nc1ccccc1`, the IC50 in experiment [1] (setting [6]), in experiment [3] (setting [7]) and in experiment [4] (setting [6]) was more than 50 µM each time.

Turning to `C[C@H]1[C@H](C)CC[C@@]23CC[C@]4(C)C(OC2=O)([C@H](F)C[C@@H]2[C@@]5(C)CCC(=O)OC(C)(C)[C@@H]5CC[C@]24C)[C@H]13`, the IC50 entry in experiment [1] (nci-h460), in experiment [3] (nci-h322) and in experiment [4] (nci-h460) was “Nd(Insoluble)” in each case.

For `C=C(C)[C@@H]1CC[C@]2(C)[C@H](C[C@@H](F)C34OC(=O)[C@@]5(CC[C@@H](C)[C@H](C)[C@@H]35)CC[C@]42C)[C@@]1(C)CCC(=O)NCc1ccc(C)cc1`, the IC50 in experiment [1] (setting [6]), in experiment [3] (setting [7]) and in experiment [4] (setting [6]) was more than 50 µM each time.

For `CO/C1=C\C(C)=C\[C@@H](C)[C@@H](O)[C@@H](C)C/C(C)=C/C=C/[C@H](OC)[C@@H]([C@@H](C)[C@@H](O)[C@H](C)[C@@]2(O)C[C@@H](O)[C@H](C)[C@@H](C(C)C)O2)OC1=O` [BAFILOMYCIN A1], the Activity in the experiment on NCI-H460 was 100%.

For the compound `C=C(C)[C@@H]1CC[C@]2(C)[C@H](C[C@@H](F)C34OC(=O)[C@@]5(CC[C@@H](C)[C@H](C)[C@@H]35)CC[C@]42C)[C@@]1(C)CCC(=O)NC`, the IC50 was 6.7 µM in experiment [1] (setting [6]); 12.1 µM in experiment [5]; 3 µM in experiment [2]; 6.8 µM in experiment [3] (setting [7]); 4.5 µM in experiment [4] (setting [6]).

As to `C[C@H]1[C@H](C)CC[C@@]23CC[C@]4(C)C(OC2=O)([C@H](F)C[C@@H]2[C@@]5(C)CCC(=O)NC(C)(C)[C@@H]5CC[C@]24C)[C@H]13`, the figures for the IC50 in experiment [1] (setting [6]), in experiment [3] (setting [7]) and in experiment [4] (setting [6]) were 13.5 µM, more than 25 µM and more than 25 µM, respectively.

As to `C=C(C)[C@@H]1CC[C@]2(C)[C@H](C[C@@H](F)C34OC(=O)[C@@]5(CC[C@@H](C)[C@H](C)[C@@H]35)CC[C@]42C)[C@@]1(C)CCC(=O)NCCc1ccccc1OC`, the IC50 in experiment [1] (setting [6]), in experiment [3] (setting [7]) and in experiment [4] (setting [6]) was more than 50 µM throughout.
